# According to ChEMBL document CHEMBL3272061, “Experiments of synthesis of dl-camptothecin. 4. Synthesis and antileukemic activity of dl-camptothecin analogues” (J Med Chem, 1976):
# Calls of active or inactive are those of the source. No cut-off for these calls is given here.
# How the values were obtained:
# [1] = test system: L1210; assay: Antileukemic activity against mouse L1210 cells allografted in BDF1 mouse assessed as increase in life span of host at 52.1 umol/kg, ip relative to control; type: functional
# In short: (§1)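 BDF1 mice, 5 weeks old, were inoculated ip with 5×10^5 L1210 cells; test groups had 4 males and 4 females, controls 5 males and 5 females. A single ip dose was given on the day after inoculation, as a suspension in vehicle for the insoluble compounds. Read-out was increase in life span over controls, with survivors past 30 days counted as 30 days.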
# [2] = test system: L1210; assay: Antileukemic activity against mouse L1210 cells allografted in BDF1 mouse assessed as increase in life span of host at 20.8 umol/kg, ip relative to control; type: functional; in short: as §1
# [3] = Solubility of the compound; type: physicochemical
# [4] = test system: L1210; assay: Antileukemic activity against mouse L1210 cells allografted in BDF1 mouse assessed as host survival at 20.8 umol/kg, ip after 30 days; type: functional, organism-based
# In short: (§2)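 BDF1 mice, 5 weeks old, were inoculated ip with 5×10^5 L1210 cells in 0.1 ml saline. Test groups were 4 male and 4 female mice; controls were 5 male and 5 female. Insoluble compounds were suspended in vehicle. Dosing was ip, either once on the day after inoculation or daily for 5 days. Read-out was increase in life span over controls. Mice alive beyond 30 days were counted as 30 days and scored as survivors.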
# [5] = species: Mus musculus; assay: Toxicity in mouse L1210 cells allografted BDF1 mouse; type: organism-based
# [6] = test system: L1210; assay: Antileukemic activity against mouse L1210 cells allografted in BDF1 mouse assessed as increase in life span of host at 1 umol/kg, sc qd for 5 days relative to control; type: functional; details: 120 h
# [7] = test system: L1210; assay: Antileukemic activity against mouse L1210 cells allografted in BDF1 mouse assessed as increase in life span of host at 5 umol/kg, sc qd for 5 days relative to control; type: functional; details: 120 h
# [8] = test system: L1210; assay: Antileukemic activity against mouse L1210 cells allografted in BDF1 mouse assessed as increase in life span of host at 12.5 umol/kg, po qd for 5 days relative to control; type: functional; details: 120 h
# [9] = test system: L1210; assay: Antileukemic activity against mouse L1210 cells allografted in BDF1 mouse assessed as increase in life span of host at 5 umol/kg, ip qd for 5 days relative to control; type: functional; details: 120 h
# In short: (§3)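 BDF1 mice, 5 weeks old, were inoculated ip with 5×10^5 L1210 cells; test groups had 4 males and 4 females, controls 5 males and 5 females. Dosing was ip, five times over the 5 days after inoculation, as a suspension in vehicle for the insoluble compounds. Read-out was increase in life span over controls.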
# [10] = test system: L1210; assay: Antileukemic activity against mouse L1210 cells allografted in BDF1 mouse assessed as increase in life span of host at 25 umol/kg, ip qd for 5 days relative to control; type: functional; details: 120 h; in short: as §3
# [11] = test system: L1210; assay: Antileukemic activity against mouse L1210 cells allografted in BDF1 mouse assessed as increase in life span of host at 12.5 umol/kg, ip qd for 5 days relative to control; type: functional; details: 120 h; in short: as §2
# [12] = test system: L1210; assay: Antileukemic activity against mouse L1210 cells allografted in BDF1 mouse assessed as increase in life span of host at 5 umol/kg, po qd for 5 days relative to control; type: functional; details: 120 h
# [13] = test system: L1210; assay: Antileukemic activity against mouse L1210 cells allografted in BDF1 mouse assessed as increase in life span of host at 25 umol/kg, po qd for 4 days relative to control; type: functional; details: 96 h
# [14] = test system: L1210; assay: Antileukemic activity against mouse L1210 cells allografted in BDF1 mouse assessed as increase in life span of host at 1 umol/kg, ip qd for 5 days relative to control; type: functional; details: 120 h; in short: as §2
# [15] = test system: L1210; assay: Antileukemic activity against mouse L1210 cells allografted in BDF1 mouse assessed as increase in life span of host at 25 umol/kg, sc qd for 5 days relative to control; type: functional; details: 120 h
# [16] = test system: L1210; assay: Antileukemic activity against mouse L1210 cells allografted in BDF1 mouse assessed as increase in life span of host at 5.56 umol/kg, ip relative to control; type: functional; in short: as §1
# [17] = test system: L1210; assay: Antileukemic activity against mouse L1210 cells allografted in BDF1 mouse assessed as increase in life span of host at 27.8 umol/kg, ip qd for 5 days relative to control; type: functional; details: 120 h; in short: as §3
# [18] = test system: L1210; assay: Antileukemic activity against mouse L1210 cells allografted in BDF1 mouse assessed as increase in life span of host at 27.8 umol/kg, ip relative to control; type: functional; in short: as §1
# [19] = test system: L1210; assay: Antileukemic activity against mouse L1210 cells allografted in BDF1 mouse assessed as increase in life span of host at 27.8 umol/kg, po qd for 4 days relative to control; type: functional; details: 96 h
# [20] = test system: L1210; assay: Antileukemic activity against mouse L1210 cells allografted in BDF1 mouse assessed as increase in life span of host at 13.8 umol/kg, sc qd for 5 days relative to control; type: functional; details: 120 h
# [21] = test system: L1210; assay: Antileukemic activity against mouse L1210 cells allografted in BDF1 mouse assessed as increase in life span of host at 5.56 umol/kg, ip qd for 5 days relative to control; type: functional; details: 120 h; in short: as §3
# [22] = test system: L1210; assay: Antileukemic activity against mouse L1210 cells allografted in BDF1 mouse assessed as increase in life span of host at 278 umol/kg, ip relative to control; type: functional; in short: as §1
# [23] = test system: L1210; assay: Antileukemic activity against mouse L1210 cells allografted in BDF1 mouse assessed as increase in life span of host at 5.56 umol/kg, sc qd for 5 days relative to control; type: functional; details: 120 h
# [24] = test system: L1210; assay: Antileukemic activity against mouse L1210 cells allografted in BDF1 mouse assessed as increase in life span of host at 5.56 umol/kg, po qd for 4 days relative to control; type: functional; details: 96 h
# [25] = test system: L1210; assay: Antileukemic activity against mouse L1210 cells allografted in BDF1 mouse assessed as increase in life span of host at 1.11 umol/kg, ip qd for 5 days relative to control; type: functional; details: 120 h; in short: as §2
# [26] = test system: L1210; assay: Antileukemic activity against mouse L1210 cells allografted in BDF1 mouse assessed as increase in life span of host at 13.8 umol/kg, ip qd for 5 days relative to control; type: functional; details: 120 h; in short: as §2
# [27] = test system: L1210; assay: Antileukemic activity against mouse L1210 cells allografted in BDF1 mouse assessed as increase in life span of host at 139 umol/kg, ip relative to control; type: functional; in short: as §2
# [28] = test system: L1210; assay: Antileukemic activity against mouse L1210 cells allografted in BDF1 mouse assessed as increase in life span of host at 69.4 umol/kg, ip relative to control; type: functional; in short: as §1
# [29] = test system: L1210; assay: Antileukemic activity against mouse L1210 cells allografted in BDF1 mouse assessed as increase in life span of host at 1.11 umol/kg, sc qd for 5 days relative to control; type: functional; details: 120 h
# [30] = test system: L1210; assay: Antileukemic activity against mouse L1210 cells allografted in BDF1 mouse assessed as increase in life span of host at 13.8 umol/kg, po qd for 4 days relative to control; type: functional; details: 96 h
# [31] = test system: L1210; assay: Antileukemic activity against mouse L1210 cells allografted in BDF1 mouse assessed as increase in life span of host at 5.21 umol/kg, ip relative to control; type: functional; in short: as §1
# [32] = test system: L1210; assay: Antileukemic activity against mouse L1210 cells allografted in BDF1 mouse assessed as increase in life span of host at 27.8 umol/kg, sc qd for 5 days relative to control; type: functional; details: 120 h
# [33] = test system: L1210; assay: Antileukemic activity against mouse L1210 cells allografted in BDF1 mouse assessed as host survival at 45.7 umol/kg, ip after 30 days; type: functional, organism-based; in short: as §2
# [34] = test system: L1210; assay: Antileukemic activity against mouse L1210 cells allografted in BDF1 mouse assessed as increase in life span of host at 24.4 umol/kg, ip relative to control; type: functional; in short: as §1
# [35] = test system: L1210; assay: Antileukemic activity against mouse L1210 cells allografted in BDF1 mouse assessed as increase in life span of host at 45.7 umol/kg, ip relative to control; type: functional; in short: as §1
# [36] = test system: L1210; assay: Antileukemic activity against mouse L1210 cells allografted in BDF1 mouse assessed as increase in life span of host at 61 umol/kg, ip relative to control; type: functional; in short: as §1
# [37] = test system: L1210; assay: Antileukemic activity against mouse L1210 cells allografted in BDF1 mouse assessed as host survival at 61 umol/kg, ip after 30 days; type: functional, organism-based; in short: as §2
# [38] = test system: L1210; assay: Antileukemic activity against mouse L1210 cells allografted in BDF1 mouse assessed as host survival at 4.17 umol/kg, ip after 30 days; type: functional, organism-based; in short: as §2
# [39] = test system: L1210; assay: Antileukemic activity against mouse L1210 cells allografted in BDF1 mouse assessed as host survival at 57.1 umol/kg, ip after 30 days; type: functional, organism-based; in short: as §2
# [40] = test system: L1210; assay: Antileukemic activity against mouse L1210 cells allografted in BDF1 mouse assessed as increase in life span of host at 57.1 umol/kg, ip relative to control; type: functional; in short: as §1
# [41] = test system: L1210; assay: Antileukemic activity against mouse L1210 cells allografted in BDF1 mouse assessed as increase in life span of host at 22.8 umol/kg, ip relative to control; type: functional; in short: as §1
# [42] = test system: L1210; assay: Antileukemic activity against mouse L1210 cells allografted in BDF1 mouse assessed as increase in life span of host at 4.17 umol/kg, ip relative to control; type: functional; in short: as §1
# [43] = test system: L1210; assay: Antileukemic activity against mouse L1210 cells allografted in BDF1 mouse assessed as host survival at 22.8 umol/kg, ip after 30 days; type: functional, organism-based; in short: as §2
compound,measurement,setting,value
CCOCc1c(C(O)(CC(=O)OCC)C(=O)OCC)cc2n(c1=O)Cc1cc3ccccc3nc1-2 (stereo not drawn),ILS at 52.1 µmol/kg,[1],> 170%
same,ILS at 20.8 µmol/kg,[2],55%
same,solubility,[3],Insoluble
same,Activity,[4],inactive
same,Activity,[5],Toxic
C=CCC1(O)C(=O)OCc2c1cc1n(c2=O)Cc2cc3ccccc3nc2-1 (stereo not drawn),ILS at 1 µmol/kg,[6],-2%
same,ILS at 5 µmol/kg,[7],9%
same,ILS at 12.5 µmol/kg,[8],40%
same,ILS at 5 µmol/kg,[9],13%
same,ILS at 25 µmol/kg,[10],> 118%
same,ILS at 12.5 µmol/kg,[11],58%
same,ILS at 5 µmol/kg,[12],12%
same,ILS at 25 µmol/kg,[13],21%
same,ILS at 1 µmol/kg,[14],-2%
same,ILS at 25 µmol/kg,[15],72%
C=CCC1(O)C(=O)OCc2c1cc1n(c2=O)Cc2cc3ccccc3nc2-1 (racemic),ILS at 5.56 µmol/kg,[16],16%
same,ILS at 27.8 µmol/kg,[17],-13%
same,ILS at 27.8 µmol/kg,[18],84%
same,ILS at 27.8 µmol/kg,[19],-1%
same,ILS at 13.8 µmol/kg,[20],26%
same,ILS at 5.56 µmol/kg,[21],42%
same,ILS at 278 µmol/kg,[22],-43%
same,ILS at 5.56 µmol/kg,[23],4%
same,ILS at 5.56 µmol/kg,[24],3%
same,solubility,[3],Insoluble
same,ILS at 1.11 µmol/kg,[25],14%
same,ILS at 13.8 µmol/kg,[26],> 105%
same,ILS at 139 µmol/kg,[27],> 60%
same,ILS at 69.4 µmol/kg,[28],> 155%
same,ILS at 1.11 µmol/kg,[29],-1%
same,ILS at 13.8 µmol/kg,[30],-1%
same,ILS at 5.21 µmol/kg,[31],-5%
same,ILS at 27.8 µmol/kg,[32],51%
same,Activity,[5],Toxic
O=C1OCc2c(cc3n(c2=O)Cc2cc4ccccc4nc2-3)C1(O)Cc1ccccc1 (racemic),Activity,[33],inactive
same,ILS at 24.4 µmol/kg,[34],> 171%
same,ILS at 45.7 µmol/kg,[35],12%
same,solubility,[3],Insoluble
same,ILS at 61 µmol/kg,[36],-34%
same,Activity,[37],inactive
same,Activity,[5],Toxic
O=C(CC1(O)C(=O)OCc2c1cc1n(c2=O)Cc2cc3ccccc3nc2-1)c1ccccc1 (racemic),Activity,[38],inactive
same,Activity,[39],inactive
same,ILS at 57.1 µmol/kg,[40],21%
same,ILS at 22.8 µmol/kg,[41],10%
same,ILS at 4.17 µmol/kg,[42],26%
same,solubility,[3],Insoluble
same,Activity,[43],inactive
